# Results: ChEMBL document CHEMBL2407056, “3-(Oxazolo[4,5-b]pyridin-2-yl)anilides as a novel class of potent inhibitors for the kinetoplastid Trypanosoma brucei, the causative agent for human African trypanosomiasis” (Eur J Med Chem, 2013)
# Experiments:
# [1] = test system: Trypanosoma brucei brucei; experiment: Antitrypanosomal activity against Trypanosoma brucei brucei 427 bloodstream form after 48 hrs by Alamar blue assay; assay type: functional, organism-based; conditions: Trypanosoma brucei, 427, 48 h
# Outline: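 Bloodstream parasites in 384-well plates, 24 h preincubation at 37 °C/5% CO2. DMSO dilutions diluted 1:21 in DMEM and added to give final 41.67 to 0.0004 µM; 48 h incubation. 70% Alamar Blue in HMI-9 + 10% FCS added, 2 h at 37 °C then 22 h at room temperature; read at ex 535/em 590 nm.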
# [2] = Selectivity index, ratio of IC50 for HEK293 cells to IC50 for Trypanosoma brucei brucei 427 bloodstream form; assay type: toxicity, cell-based; conditions: human, read-out: Ratio IC50
# Outline: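 HEK293 cells (55 µL of 72,727 cells/mL in DMEM + 10% FCS) in 384-well plates, 24 h at 37 °C/5% CO2. Drug diluted 1:21 from DMSO, final 83.34 to 0.0004 µM, 48 h. […] SI relative to T. b. brucei.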
# [3] = Kinetic solubility of the compound in phosphate buffer at pH 6.5 by nephelometry; assay type: physicochemical; conditions: read-out: Kinetic_solubility
# Outline: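 DMSO stocks spiked into pH 6.5 phosphate buffer or 0.01 M HCl (about pH 2.0), final DMSO 1% (v/v). Solubility range determined by nephelometry.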
# [4] = Half life in human liver microsomes at 1 uM by LC-MS analysis; assay type: ADME, Microsome
# Outline: (§1)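 Compound at 1 µM final (1 in 500 dilution of stock) incubated at 37 °C with human liver microsomes in 0.1 M phosphate buffer pH 7.4, 0.4 mg/mL protein. First-order depletion rate from exponential decay fit used to derive in vitro CLint and half-life; predicted hepatic extraction ratio from scaled CLint with liver blood flow 20.7 mL/min/kg.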
# [5] = Kinetic solubility of the compound in phosphate buffer at pH 2 by nephelometry; assay type: physicochemical; conditions: read-out: Kinetic_solubility
# [6] = Partition coefficient, log D of the compound at pH 7.4 by HPLC analysis; assay type: physicochemical; conditions: octanol/water
# Outline: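 Chromatographic gradient HPLC: mobile phase 50 mM ammonium acetate pH 7.4 (or ammonium formate pH 3.0) with an acetonitrile gradient of 0–100% over 10 min; UV detection at 220 and 254 nm.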
# [7] = Intrinsic clearance in human liver microsomes at 1 uM after 60 mins by LC-MS analysis; assay type: ADME, Microsome; conditions: read-out: CLH; outline: as §1
# [8] = test system: Trypanosoma cruzi; experiment: Antitrypanosomal activity against Trypanosoma cruzi Tulahuen C2C4 amastigotes infected in rat L6 cells after 96 hrs by beta-galactosidase reporter gene assay; assay type: functional, organism-based; conditions: Tulahuen C2C4, L6, 96 h
# Outline: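 L-6 cells (2000/well, RPMI 1640 + 10% FBS, 2 mM L-glutamine) infected after 24 h with 5000 LacZ-expressing trypomastigotes. At 48 h the medium was replaced with eleven 3-fold drug dilutions (100 to 0.002 µg/mL). After 96 h, CPRG/Nonidet substrate added, colour read at 540 nm after 2–6 h. IC50 by linear regression from sigmoidal curves; benznidazole control.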
# [9] = test system: Leishmania donovani; experiment: Antimicrobial activity against Leishmania donovani MHOM/ET/67/L82 amastigote form after 70 hrs by Alamar blue assay; assay type: functional, organism-based; conditions: MHOM/ET/67/L82, 70 h
# Outline: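 Axenic amastigotes grown at 37 °C in SM medium pH 5.4 with 10% heat-inactivated FBS, 5% CO2; 10⁵ parasites per well exposed to eleven 3-fold dilutions (100 to 0.002 µg/mL) for 70 h. Alamar Blue (resazurin) added for 2–4 h, fluorescence read at ex 536/em 588 nm. IC50 by linear regression from sigmoidal curves; miltefosine control.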
# [10] = test system: L6; experiment: Cytotoxicity against rat L6 cells after 70 hrs by Alamar blue assay; assay type: cell-based; conditions: L6, 70 h
# Outline: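 4000 L-6 cells per well in RPMI 1640 with L-glutamine and 10% FBS. Eleven 3-fold dilutions from 100 to 0.002 µg/mL for 70 h; Alamar Blue 2 h, fluorescence at ex 536/em 588 nm. IC50 by linear regression from sigmoidal curves; podophyllotoxin control.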
# [11] = test system: Plasmodium falciparum; experiment: Antimicrobial activity against Plasmodium falciparum NF54 infected in human RBC after 48 hrs by [3H]hypoxanthine incorporation assay; assay type: functional, organism-based
# Outline: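 Erythrocytic stage, drug-sensitive strain, in hypoxanthine-free RPMI 1640 with HEPES, NaHCO3, neomycin, Albumax, human A+ red cells at 2.5% haematocrit, 0.3% parasitaemia. Eleven 3-fold dilutions from 100 to 0.002 µg/mL; 37 °C, 4% CO2/3% O2/93% N2. ³H-hypoxanthine added at 48 h, further 24 h, then harvested and scintillation-counted. IC50 by linear regression; chloroquine control.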
# [12] = test system: Leishmania donovani; experiment: Antimicrobial activity against Leishmania donovani amastigote form infected in mouse peritoneal macrophage after 96 hrs by Giemsa staining method; assay type: functional, organism-based
# Outline: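 Mouse peritoneal macrophages (4×10⁴/well, RPMI 1640 + 10% heat-inactivated FBS) infected after 24 h with 1.2×10⁵ axenic amastigotes; free parasites removed at 4 h, drug dilutions added next day. After 96 h, methanol fixation and 10% Giemsa staining; infected and non-infected macrophages counted, % reduction in parasite burden vs controls, IC50 by linear regression; miltefosine control.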
# [13] = test system: Trypanosoma brucei rhodesiense; experiment: Antitrypanosomal activity against Trypanosoma brucei rhodesiense STIB 900 bloodstream form after 70 hrs by Alamar blue assay; assay type: functional, organism-based; conditions: STIB 900, 70 h
# Outline: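 Bloodstream forms (4×10³/well) in MEM with 25 mM HEPES, extra glucose, non-essential amino acids, 0.2 mM 2-mercaptoethanol, 1 mM pyruvate and 15% heat-inactivated horse serum. Eleven 3-fold dilutions from 100 to 0.002 µg/mL, 70 h at 37 °C/5% CO2; Alamar Blue 2 h, fluorescence at ex 536/em 588 nm; IC50 by linear regression; melarsoprol control. SI relative to L6 cells.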
IC50 [1],Compound,selectivity ratio [2],other results
> 10000 nM,COc1cccc(C(=O)Nc2ccc(Cl)c(-c3nc4ncccc4o3)c2)c1,–,–
5700 nM,O=C(Nc1ccc(Cl)c(-c2nc3ncccc3o2)c1)c1ccccn1,15,–
3400 nM,O=C(Nc1ccc(Cl)c(-c2nc3ncccc3o2)c1)c1ccncc1,–,–
> 10000 nM,O=C(Nc1ccc(Cl)c(-c2nc3ncccc3o2)c1)c1cccnc1,–,–
170 nM,Cc1ccoc1C(=O)Nc1cccc(-c2nc3ncccc3o2)c1,115,solubility kinetic [3]: 3.1 µg/mL; half-life at 1 µM [4]: 10 min; solubility kinetic [5]: 6.3 µg/mL; logD [6]: 2.9; microsomal CLint at 1 µM [7]: 181 µL/min/mg
650 nM,Cc1ccoc1C(=O)Nc1ccc(Cl)c(-c2nc3ncccc3o2)c1,> 130,–
3200 nM,O=C(Nc1ccc(Cl)c(-c2nc3ncccc3o2)c1)c1ccno1,–,–
1500 nM,O=C(Nc1ccc(Cl)c(-c2nc3ncccc3o2)c1)c1cnco1,> 45,–
1800 nM,O=C(Nc1ccc(Cl)c(-c2nc3ncccc3o2)c1)c1cscn1,39,IC50 [8]: 2300 nM; IC50 [9]: 4800 nM; IC50 [10]: 235000 nM; IC50 [11]: 7700 nM; IC50 [12]: > 84000 nM; IC50 [13]: 1100 nM
> 10000 nM,O=C(Nc1ccc(Cl)c(-c2nc3ncccc3o2)c1)c1cc[nH]n1,–,–

# The remaining lines, values behind:
Compound,IC50 [1],selectivity ratio [2],other results
COc1ccccc1C(=O)Nc1ccc(Cl)c(-c2nc3ncccc3o2)c1,> 10000 nM,–,–
COCC(=O)Nc1ccc(Cl)c(-c2nc3ncccc3o2)c1,> 10000 nM,–,–
O=C(Nc1cccc(-c2nc3ncccc3o2)c1)c1cnco1,2900 nM,29,–
O=C(Nc1cccc(-c2nc3ncccc3o2)c1)c1ccoc1,600 nM,89,–
O=C(Nc1cccc(-c2nc3ncccc3o2)c1)c1cscn1,1300 nM,63,–
Cc1c(NC(=O)c2ccco2)cccc1-c1nc2ncccc2o1,> 10000 nM,–,–
O=C(Nc1cccc(-c2nc3ncccc3o2)c1F)c1ccco1,> 10000 nM,–,–
O=C(Nc1cccc(-c2nc3ncccc3o2)c1Cl)c1ccco1,> 10000 nM,–,–
O=C(Nc1cc(-c2nc3ncccc3o2)ccn1)c1ccco1,> 10000 nM,–,–
O=C(Nc1cc(-c2nc3ncccc3o2)ccc1F)c1ccco1,6300 nM,13,–
O=C(Nc1cncc(-c2nc3ncccc3o2)c1)c1ccco1,> 10000 nM,–,–
O=C(Nc1cc(F)cc(-c2nc3ncccc3o2)c1)c1ccco1,> 10000 nM,–,–
O=C(Cn1ccnc1[N+](=O)[O-])NCc1ccccc1 [BENZNIDAZOLE],–,–,EC50 [8]: 1460 nM
CCN(CC)CCCC(C)Nc1ccnc2cc(Cl)ccc12 (configuration not stated) [CHLOROQUINE],–,–,EC50 [11]: 6 nM
CCCCCCCCCCCCCCCCOP(=O)([O-])OCC[N+](C)(C)C [MILTEFOSINE],–,–,EC50 [9]: 490 nM; EC50 [12]: 1670 nM
COc1cc([C@@H]2c3cc4c(cc3[C@H](O)[C@H]3COC(=O)[C@H]23)OCO4)cc(OC)c1OC [PODOFILOX],–,–,EC50 [10]: 17 nM
